Results taken from ChEMBL document CHEMBL1158613, “Novel trivalent anti-influenza reagent” (Bioorg Med Chem Lett, 2010).
Calls of active or inactive are those of the source. The rule behind the calls is not given here.

What was measured:
[1] = Aqueous solubility of the compound; format: physicochemical; conditions: buffer
Influenza A virus [2] = assay: Antiviral activity against Influenza A/PR/8/1934 (H1N1) infected in MDCK cells assessed as viral plaque formation at 35 degC relative to control; format: functional, A/Puerto Rico/8/1934(H1N1)
Procedure, shortened: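 Plaque reduction assay in MDCK cells with A/PR/8/1934 (H1N1), with compound at 400 μM present during virus adsorption at 35 °C. The plaque count is given as a percentage of plaques in the virus-only control, and uninoculated cells were the blank. A single concentration was tested.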

Influenza A virus [3] = assay: Inhibition of Influenza A/PR/8/1934 (H1N1)-induced hemagglutinination of chicken RBC; format: functional, organism-based; conditions: A/Puerto Rico/8/1934(H1N1)
Influenza A virus [4] = assay: Antiviral activity against Influenza A/PR/8/1934 (H1N1) infected in MDCK cells assessed as of viral plaque formation at 4 degC relative to control; format: functional, A/Puerto Rico/8/1934(H1N1)
Procedure, shortened: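 Plaque reduction assay in MDCK cells infected with A/PR/8/1934 (H1N1), with compound at 400 μM during virus adsorption at 4 °C. Plaques were counted and expressed as a percentage of the virus-only control. Uninoculated cells served as the no-virus control. Single concentration only, with no dose range.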

Compound	solubility [1]	Activity (Influenza A virus [2]) [%]	inhibition (Influenza A virus [3])	Activity (Influenza A virus [4]) [%]
CC(=O)N[C@H]1[C@@H]([C@@H](O)[C@H](O)CO)O[C@](O[C@H]2[C@@H](O)[C@@H](CO)O[C@@H](O[C@H]3[C@@H](O)[C@@H](O)[C@H](OCCCCCCNC(=O)CCC(N)C(=O)NCCOCCOCCOc4ccc(C(c5ccc(OCCOCCOCCNC(=O)C(N)CCC(=O)NCCCCCCO[C@@H]6O[C@H](CO)[C@@H](O[C@@H]7O[C@H](CO)[C@H](O)[C@H](O[C@@]8(C(=O)O)C[C@H](O)[C@@H](NC(C)=O)[C@@H]([C@@H](O)[C@H](O)CO)O8)[C@H]7O)[C@@H](O)[C@H]6O)cc5)c5ccc(OCCOCCOCCNC(=O)C(N)CCC(=O)NCCCCCCO[C@@H]6O[C@H](CO)[C@@H](O[C@@H]7O[C@H](CO)[C@H](O)[C@H](O[C@@]8(C(=O)O)C[C@H](O)[C@@H](NC(C)=O)[C@@H]([C@@H](O)[C@H](O)CO)O8)[C@H]7O)[C@@H](O)[C@H]6O)cc5)cc4)O[C@@H]3CO)[C@@H]2O)(C(=O)O)C[C@@H]1O (some centres undefined)	Soluble	45.6	inactive	15.5
CC(=O)N[C@H]1[C@@H]([C@@H](O)[C@H](O)CO)O[C@](O[C@H]2[C@@H](O)[C@@H](CO)O[C@@H](O[C@H]3[C@@H](O)[C@@H](O)[C@H](OCCCCCCNC(=O)CCC(N)C(=O)NCCOCCOCCC(=O)Nc4ccc(C(c5ccc(NC(=O)CCOCCOCCNC(=O)C(N)CCC(=O)NCCCCCCO[C@@H]6O[C@H](CO)[C@@H](O[C@@H]7O[C@H](CO)[C@H](O)[C@H](O[C@@]8(C(=O)O)C[C@H](O)[C@@H](NC(C)=O)[C@@H]([C@@H](O)[C@H](O)CO)O8)[C@H]7O)[C@@H](O)[C@H]6O)cc5)c5ccc(NC(=O)CCOCCOCCNC(=O)C(N)CCC(=O)NCCCCCCO[C@@H]6O[C@H](CO)[C@@H](O[C@@H]7O[C@H](CO)[C@H](O)[C@H](O[C@@]8(C(=O)O)C[C@H](O)[C@@H](NC(C)=O)[C@@H]([C@@H](O)[C@H](O)CO)O8)[C@H]7O)[C@@H](O)[C@H]6O)cc5)cc4)O[C@@H]3CO)[C@@H]2O)(C(=O)O)C[C@@H]1O (some centres undefined)	Soluble	56.6	inactive	67.2
NC(CCC(=O)NCCCCCCO[C@@H]1O[C@H](CO)[C@@H](O[C@@H]2O[C@H](CO)[C@H](O)[C@H](O)[C@H]2O)[C@@H](O)[C@H]1O)C(=O)NCCOCCOCCC(=O)Nc1ccc(C(c2ccc(NC(=O)CCOCCOCCNC(=O)C(N)CCC(=O)NCCCCCCO[C@@H]3O[C@H](CO)[C@@H](O[C@@H]4O[C@H](CO)[C@H](O)[C@H](O)[C@H]4O)[C@@H](O)[C@H]3O)cc2)c2ccc(NC(=O)CCOCCOCCNC(=O)C(N)CCC(=O)NCCCCCCO[C@@H]3O[C@H](CO)[C@@H](O[C@@H]4O[C@H](CO)[C@H](O)[C@H](O)[C@H]4O)[C@@H](O)[C@H]3O)cc2)cc1 (some centres undefined)	Soluble	100		100
NC(CCC(=O)NCCCCCCO[C@@H]1O[C@H](CO)[C@@H](O[C@@H]2O[C@H](CO)[C@H](O)[C@H](O)[C@H]2O)[C@@H](O)[C@H]1O)C(=O)NCCOCCOCCOc1ccc(C(c2ccc(OCCOCCOCCNC(=O)C(N)CCC(=O)NCCCCCCO[C@@H]3O[C@H](CO)[C@@H](O[C@@H]4O[C@H](CO)[C@H](O)[C@H](O)[C@H]4O)[C@@H](O)[C@H]3O)cc2)c2ccc(OCCOCCOCCNC(=O)C(N)CCC(=O)NCCCCCCO[C@@H]3O[C@H](CO)[C@@H](O[C@@H]4O[C@H](CO)[C@H](O)[C@H](O)[C@H]4O)[C@@H](O)[C@H]3O)cc2)cc1 (some centres undefined)	Soluble	77.1		72.4
